CSN deneddyl inh = inhibitors of CSN-mediated cullin deneddylation, primary screen, biochemical, fluorescence polarization, uHTS; COP9 signalosome complex subunit 5 (Homo sapiens), Q92905; Purified CSN, SCF-Nedd8-OG deneddylation; inhibition, % at 12.5 µM; 360,000 compounds, 0.38% hits; AID 651999, 2013;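 active means pattern-corrected inhibition above about 35%, with an unprinted fluorescence ratio check between 0.5 and 1.5, limit read from the data, passing the limit was not always enough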
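Detection – fluorescence polarization · System – HEK293T-derived human Csn5 enzyme · Controls – substrate-only high control, full reaction low control · Timing – 90 min, room temperature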
IDE cell activ = human IDE activators in live cells, primary screen, fluorescence polarization, HEK cells, FAbeta-B substrate. Insulin-degrading enzyme (Homo sapiens), P14735. FAbeta-B cleavage; 0% vehicle, 100% cell-free pure enzyme wells. activation, % at 5.96 µM. 340,000 compounds, 0.073% hits. AID 493087, 2011;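 active means activation above the mean of all tested compounds plus 3 SD, set per screening campaign, cut at about 17% in these data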
TPT1 inhibitor = Candida albicans TPT1 enzyme inhibitors, primary screen, biochemical, fluorescence polarization; tRNA 2'-phosphotransferase TPT1 (Candida albicans SC5314); recombinant caTPT1, FP RNA substrate dephosphorylation; inhibition, % at 5 µM; 300,000 compounds, 0.81% hits;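 active means inhibition above the mean of all tested compounds plus 3 SD, set per screening campaign, cut at about 24% in these data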
Rpn11 block = Rpn11 (PSMD14) deubiquitinase inhibitors, primary screen, biochemical, fluorescence polarization, uHTS; human 26S proteasome, Ub4-pepOG fluorescence polarization; 20S core pre-blocked with epoxomicin; inhibition, % at 20 µM; 360,000 compounds, 0.59% hits; AID 588493, 2011;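 active means inhibition at 20 µM, scaled to each plate's controls, above about 33%, limit read from the data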
Target sequence (O00487 whole entry, looked up): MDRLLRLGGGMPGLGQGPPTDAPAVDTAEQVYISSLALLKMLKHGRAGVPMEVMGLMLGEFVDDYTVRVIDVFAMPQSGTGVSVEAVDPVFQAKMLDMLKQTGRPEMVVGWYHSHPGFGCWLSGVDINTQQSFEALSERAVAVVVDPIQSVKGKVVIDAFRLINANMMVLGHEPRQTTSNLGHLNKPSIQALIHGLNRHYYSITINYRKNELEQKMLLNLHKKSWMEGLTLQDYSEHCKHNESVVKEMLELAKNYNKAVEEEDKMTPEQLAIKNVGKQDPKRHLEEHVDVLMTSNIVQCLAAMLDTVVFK
IDE inh = human IDE inhibitors in live cells, primary screen, fluorescence polarization, HEK cells, FAbetaB substrate; FAbetaB cleavage; inhibition, % at 5.59 µM; 320,000 compounds, 0.41% hits; AID 434962, 2010;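 active means percent inhibition above the average of all tested compounds plus 3 SD, set per screening campaign, cut at about 16% in these data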;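 further: IDE supplied by intact live HEK cells; FP after avidin binding of uncleaved biotin substrate so inhibition keeps polarization high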
HNF4A DNA FP = change in binding of human HNF4A to DNA, primary screen, biochemical, fluorescence polarization, FITC-DNA; 1 h; AID 1224865, 2016; activity change, % at 10 µM; 360,000 compounds, 0.3% hits; Hepatocyte nuclear factor 4-alpha (Homo sapiens), P41235; in the data active means activity change above about 30%, passing the limit was not always enough
caTPT1 confirm = Candida albicans TPT1 inhibitors, confirmation, biochemical, fluorescence polarization, triplicate | shares compounds with TPT1 inhibitor | recombinant caTPT1, RNase T1 coupled | AID 2149, 2009 | 2,400 compounds, 74% hits | inhibition, % at 5 µM;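 active means inhibition above the primary screen limit, the mean inhibition of all tested compounds plus 3 SD, cut at about 25% in these data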
RNase T1 inh = RNase T1 inhibitors, counter-screen for TPT1 inhibitor project, biochemical, fluorescence polarization; inhibition, % at 5 µM; RNase T1 cleavage, 1536-well; shares compounds with TPT1 inhibitor; 2,400 compounds, 83% hits;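 active means inhibition above the solvent-only control well mean plus 3 SD, limit set per screening run, cut at about 23% in these data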;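 further: inhibitors block cleavage so intact labeled substrate keeps polarization high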
Target sequence (P00651 whole entry, looked up): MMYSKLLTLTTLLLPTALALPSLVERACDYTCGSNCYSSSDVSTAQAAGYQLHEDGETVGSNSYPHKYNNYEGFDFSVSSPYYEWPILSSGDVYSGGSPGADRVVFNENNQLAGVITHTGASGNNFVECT
A number is an active result; - = inactive; . = no result given. In the library only some 1.7% were active in any assay of this set; here they are far more common.

SMILES	CSN deneddyl inh	IDE cell activ	TPT1 inhibitor	Rpn11 block	IDE inh	HNF4A DNA FP	caTPT1 confirm	RNase T1 inh
O=c1[nH]c(=O)n(Cc2ccco2)c(O)c1C=NCCN1CCOCC1	-	-	24.8	-	-	-	30.1	41.9
CCCCn1nnnc1C(CC)N1CCC2(CC1)C(=O)NCN2c1ccccc1 (stereo unspecified)	-	.	.	-	.	-	.	.
COC(=O)C1=Nc2ccccc2/C1=C\c1c(O)n(-c2cc(OC)ccc2OC)c(=O)[nH]c1=O	-	-	-	-	-	-	.	.
CCCCn1c(O)c(C(=O)/C=C/c2c[nH]c3ccccc23)c(=O)[nH]c1=O	-	-	120.5	.	-	-	177.9	161.1
CC1=NN(c2ccccc2)C(=O)C1/C=C1/C(=O)NC(=O)N(c2cc(C)cc(C)c2)C1=O (stereo unspecified)	-	-	28.7	-	-	-	31.9	50.3
COc1cc(O)c2c(c1)/C=C/C[C@H](O)[C@H](O)C(=O)CCC[C@H](C)OC2=O	-	.	.	-	.	-	.	.
O=c1[nH]c(=O)n(-c2ccccc2F)c(O)c1/C=C1\C=Nc2ccccc21	-	-	55.6	-	-	-	-	28.7
COc1ccc(-n2c(O)c(/C=C3\C=Nc4ccc(Br)cc43)c(=O)[nH]c2=O)c(OC)c1	-	-	39.1	-	-	-	-	-
COc1ccc(C(c2nnnn2-c2c(C)cccc2C)N2CCC(n3c(=O)[nH]c4ccccc43)CC2)cc1 (stereo unspecified)	-	.	.	-	.	-	.	.
O=C1NC(=O)N(c2ccc(Br)cc2)C(=O)/C1=C/c1ccsc1	-	-	30.2	-	-	-	-	-
Fc1ccc(CNCCc2ccc3c(c2)OCO3)cc1	-	-	-	-	-	-	.	.
O=C(NC(=S)N1CC1)c1ccccc1	-	.	.	-	.	-	.	.
C=CCn1c(O)c(C=NCCN2CCNCC2)c(=O)[nH]c1=O	-	-	-	-	-	-	.	.
Cc1cc(Br)cn2c(CC(=O)N3CCCCC3)c(-c3ccc(F)cc3)nc12	-	.	.	.	.	-	.	.
Cc1cccc(N2C(=O)NC(=O)/C(=C\c3ccc4c(c3)CCCN4Cc3ccccc3)C2=O)c1	-	-	92.3	.	-	-	151.5	141.3
O=[N+]([O-])c1cc2c(cc1CNCCc1ccc3c(c1)OCO3)OCO2	-	-	32.0	-	-	-	-	-
O=c1[nH]c(=O)n(CCC2=CCCCC2)c(O)c1C=NCCN1CCNCC1	-	-	27.1	.	-	-	43.7	54.7
O=c1[nH]c(=O)n(Cc2ccccc2)c(O)c1/C=C1\C=Nc2ccccc21	-	-	58.1	.	-	-	-	26.8
O=c1[nH]c(=S)n(-c2ccccc2F)c(O)c1C=Nc1ccc(N2CCOCC2)cc1	-	-	33.0	-	-	-	46.8	60.0
O=c1[nH]c(=S)n(-c2ccc(Br)cc2)c(O)c1C=Nc1ccc(N2CCOCC2)cc1	-	-	-	-	-	-	.	.
CCn1c(O)c(/C=N/NC(=O)c2ccccc2)c(=O)n(CC)c1=S	-	.	93.6	-	-	-	26.5	34.0
CCCCn1c(O)c(C(CC)=NCCc2ccccc2)c(=O)[nH]c1=O	-	-	-	-	-	-	.	.
Cn1c(O)c(/C=C2\C=Nc3ccc(Br)cc32)c(=O)n(C)c1=O	-	-	28.0	-	-	-	-	-
CCN(CC)CCCN=Cc1c(O)n(-c2ccccc2F)c(=O)[nH]c1=O	-	-	-	-	-	-	.	.
O=c1[nH]c(=O)n(-c2ccc(F)cc2)c(O)c1/C=C1\C=Nc2ccccc21	-	-	51.2	-	-	-	69.6	76.7
SMILES	CSN deneddyl inh	IDE cell activ	TPT1 inhibitor	Rpn11 block	IDE inh	HNF4A DNA FP	caTPT1 confirm	RNase T1 inh
O=C1NC(=O)N(c2ccccc2F)C(=O)/C1=C/c1cn(CC(=O)N2CCOCC2)c2ccccc12	.	.	28.4	.	-	.	-	-
COC(=O)[C@@H]1N=C(c2ccc(OC)cc2)O[C@]12C(=O)N(C)c1ccc(Cl)cc12	-	.	.	.	.	-	.	.
COc1cc(/C=C2/C(=O)NC(=O)N(c3ccc(C)cc3)C2=O)cc(OC)c1OC	-	-	-	-	-	-	.	.
Cc1cccc(C(=O)Nc2ccc3c(c2)CC2(C(=O)N(C)C(=O)N(C)C2=O)C2CCCN32)c1 (stereo unspecified)	-	-	26.1	-	-	-	35.5	49.4
O=c1[nH]c(=O)n(Cc2ccccc2)c(O)c1C=NCCN1CCNCC1	-	-	-	-	-	-	.	.
C[C@H](CO)N1C[C@H](C)[C@@H](CN(C)C(=O)Oc2ccccc2)OCc2cnnn2CCCC1=O	-	.	.	-	.	-	.	.
C[C@]1(O)CCC2C3CC[C@H]4C[C@@H](OC(=O)[C@@H](N)CCCCN)CC[C@]4(C)C3CC[C@@]21C (stereo partly specified)	-	.	.	-	.	-	.	.
CC1=NN(c2ccccc2)C(=O)C1/C=C1\C(=O)NC(=O)N(c2cc(C)cc(C)c2)C1=O (stereo unspecified)	-	-	-	-	-	-	.	.
CCOC(=O)c1c(/N=C/C2C(=O)NC(=S)NC2=O)sc2c1CCC2	-	.	112.8	.	-	-	-	33.4
O=c1[nH]c(=O)n(Cc2ccccc2)c(O)c1C=NCCCn1ccnc1	-	-	48.3	-	-	-	34.8	44.9
O=C(O)Cn1cc(/C=C2\C(=O)NC(=O)N(c3ccc(Br)cc3)C2=O)c2ccccc21	-	-	37.3	-	-	-	40.8	51.4
Cc1cc(C)cc(-n2c(O)c(C=Nc3ccc(N4CCOCC4)cc3)c(=O)[nH]c2=S)c1	-	-	35.3	-	-	-	57.4	72.5
Cc1cccc(N2C(=O)NC(=O)/C(=C/c3cc4c(cc3[N+](=O)[O-])OCO4)C2=O)c1	-	-	-	-	-	-	.	.
C1=C(c2c[nH]c3ccccc23)CCNC1	.	.	79.7	.	-	.	50.3	58.5
COc1ccccc1C(=O)Nc1ccc2c(c1)CC1(C(=O)N(C)C(=O)N(C)C1=O)C1CCCN21 (stereo unspecified)	-	-	-	-	-	-	.	.
